Measurements taken from ChEMBL document CHEMBL3351262, “Design and synthesis of new benzimidazole-carbazole conjugates for the stabilization of human telomeric DNA, telomerase inhibition, and their selective action on cancer cells” (J Med Chem, 2014).
Active and inactive are the calls of the source. The rule behind the calls is not given here.

How the values were obtained:
Calf thymus DNA [1] = assay: Binding affinity to calf thymus DNA in 10 mM pH 7.4 Tris-Hcl buffer containing 0.1 mM EDTA and 40 mM NaCl by fluorescence spectroscopy; assay type: nucleic-acid assay, Bos taurus
How it was run: (§1)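 CT DNA was in the same Tris/EDTA buffer with 40 mM NaCl. 0.4 μM ligand was titrated with preformed DNA, incubated 10 min at 20 °C, and excited at 300 or 330 nm. Kd and binding stoichiometry n came from the emission titration.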

HEK-293T [2] = assay: Cytotoxicity against transformed HEK293T cells at 2 and 5 uM after 15 days by MTT assay; conditions: Homo sapiens
Calf thymus DNA [3] = assay: Binding affinity to calf thymus DNA in 10 mM pH 7.4 Tris-Hcl buffer containing 0.1 mM EDTA and 40 mM NaCl by CD spectroscopy; conditions: Bos taurus
Homo sapiens [4] = organism: Homo sapiens; assay: Binding affinity to human Hum21 [5'-G3(T2AG3)3-3'] G-quadruplex DNA assessed as change in melting temperature in 10 mM pH 7.4 Tris-Hcl buffer containing 0.1 mM EDTA and 0.1 mM NaCl […] (reference value: 7 to 10 degC)
[5] = target: T1, Telomerase reverse transcriptase (Homo sapiens, UniProt O14746); assay: Total inhibition of telomerase isolated form human A549 cells by TRAP-LIG assay
T1 sequence (O14746 whole entry): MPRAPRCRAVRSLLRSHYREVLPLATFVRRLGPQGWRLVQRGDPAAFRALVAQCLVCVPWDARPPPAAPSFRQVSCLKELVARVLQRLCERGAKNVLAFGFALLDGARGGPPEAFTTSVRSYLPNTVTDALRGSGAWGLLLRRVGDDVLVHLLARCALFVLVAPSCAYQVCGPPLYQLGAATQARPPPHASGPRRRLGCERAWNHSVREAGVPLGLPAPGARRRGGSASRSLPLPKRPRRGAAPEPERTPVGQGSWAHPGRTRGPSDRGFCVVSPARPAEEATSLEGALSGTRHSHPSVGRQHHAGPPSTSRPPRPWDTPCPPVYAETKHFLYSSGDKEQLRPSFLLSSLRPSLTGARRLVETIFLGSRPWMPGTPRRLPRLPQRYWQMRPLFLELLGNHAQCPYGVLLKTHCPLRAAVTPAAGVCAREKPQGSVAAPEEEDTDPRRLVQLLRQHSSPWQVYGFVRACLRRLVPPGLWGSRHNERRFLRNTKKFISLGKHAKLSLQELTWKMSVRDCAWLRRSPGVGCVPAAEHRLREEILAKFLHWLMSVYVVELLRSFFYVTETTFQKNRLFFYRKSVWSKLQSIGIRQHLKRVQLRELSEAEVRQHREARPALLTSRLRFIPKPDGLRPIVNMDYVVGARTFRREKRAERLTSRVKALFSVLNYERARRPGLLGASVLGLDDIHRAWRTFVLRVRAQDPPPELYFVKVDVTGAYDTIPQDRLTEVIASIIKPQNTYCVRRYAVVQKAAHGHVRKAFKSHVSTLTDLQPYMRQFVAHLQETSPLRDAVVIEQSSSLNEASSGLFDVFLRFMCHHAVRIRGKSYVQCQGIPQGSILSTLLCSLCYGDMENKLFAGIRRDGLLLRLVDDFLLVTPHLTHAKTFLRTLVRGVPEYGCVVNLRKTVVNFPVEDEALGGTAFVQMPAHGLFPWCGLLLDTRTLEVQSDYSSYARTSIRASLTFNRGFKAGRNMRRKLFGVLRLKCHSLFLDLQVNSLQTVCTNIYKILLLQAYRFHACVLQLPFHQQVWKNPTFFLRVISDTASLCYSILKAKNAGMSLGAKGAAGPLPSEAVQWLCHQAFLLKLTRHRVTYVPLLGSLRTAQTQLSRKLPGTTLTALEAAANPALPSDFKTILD

Homo sapiens [6] = organism: Homo sapiens; assay: Binding affinity to human Hum21 [5'-G3(T2AG3)3-3'] G-quadruplex DNA in 10 mM pH 7.4 Tris-Hcl buffer containing 0.1 mM EDTA and […] by CD spectroscopy
[7] = Binding affinity to human Hum21 [5'-G3(T2AG3)3-3'] G-quadruplex DNA at 5 uM in 10 mM pH 7.4 Tris-Hcl buffer containing 0.1 mM EDTA and 0.1 M KCl by UV-Vis absorption sperctrometry
[8] = Displacement of thiazole orange from calf thymus double stranded DNA in presence of 10 mM pH 7.4 Tris-Hcl buffer containing 0.1 mM EDTA and […] by fluorescent intercalator displacement assay; parameters: species or system Bos taurus
HeLa [9] = assay: Cytotoxicity against human HeLa cells at 2 and 5 uM after 15 days by MTT assay
[10] = Selectivity index, ratio of Kd for calf thymus DNA to Kd for human Hum21 [5'-G3(T2AG3)3-3'] G-quadruplex DNA
How it was run: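 Selectivity is the ratio of fluorescence-titration Kd for CT DNA (Tris-HCl pH 7.4, 40 mM NaCl, 0.1 mM EDTA) to Kd for preformed Hum21 G4 DNA (Tris-HCl pH 7.4, 0.1 M NaCl/KCl, 0.1 mM EDTA).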

Calf thymus DNA [11] = assay: Binding affinity to calf thymus DNA at 0.4 uM in 10 mM pH 7.4 Tris-Hcl buffer containing 0.1 mM EDTA and 40 mM NaCl by fluorescence spectroscopy; assay type: nucleic-acid assay; conditions: Bos taurus; how it was run: as §1
[12] = Displacement of thiazole orange from telomeric duplex DNA (unknown origin) in presence of 10 mM pH 7.4 Tris-Hcl buffer containing 0.1 mM EDTA and […] by fluorescent intercalator displacement assay
Homo sapiens [13] = organism: Homo sapiens; assay: Binding affinity to human Hum21 [5'-G3(T2AG3)3-3'] G-quadruplex DNA assessed as change in melting temperature in 10 mM pH 7.4 Tris-Hcl buffer containing 0.1 mM EDTA and […] measured after 12 hrs by UV-Vis absorption sperctrometry (reference value: 7 to 13 degC)
[14] = Displacement of thiazole orange from human Hum21 [5'-G3(T2AG3)3-3'] G-quadruplex DNA in presence of 10 mM pH 7.4 Tris-Hcl buffer containing 0.1 mM EDTA and […] by fluorescent intercalator displacement assay
[15] = Binding affinity to human Hum21 [5'-G3(T2AG3)3-3'] G-quadruplex DNA at 5 uM in 10 mM pH 7.4 Tris-Hcl buffer containing 0.1 mM EDTA and 0.1 M NaCl by UV-Vis absorption sperctrometry
[16] = Binding affinity to human Hum21 [5'-G3(T2AG3)3-3'] G-quadruplex DNA at 0.4 uM in 10 mM pH 7.4 Tris-Hcl buffer containing 0.1 mM EDTA and 0.1 mM NaCl by fluorescence spectroscopy
[17] = target: T1, Telomerase reverse transcriptase; assay: Inhibition of telomerase isolated form human A549 cells by TRAP-LIG assay
[18] = Binding affinity to human Hum21 [5'-G3(T2AG3)3-3'] G-quadruplex DNA at 0.4 uM in 10 mM pH 7.4 Tris-Hcl buffer containing 0.1 mM EDTA and […] by fluorescence spectroscopy
HeLa [19] = assay: Induction of apoptosis in human HeLa cells at 10 uM after 12 hrs by Annexin V and propidium iodide staining based FACS analysis; assay type: functional
How it was run: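 HeLa cells were seeded at 0.25 million per well, and after 24 h exposed to 10 μM ligand for 12 h. Cells were washed, trypsinized and resuspended in HEPES binding buffer (0.14 M NaCl, 2.5 mM CaCl2). They were stained with Annexin V-FITC and PI (final 1 μg/mL, 5 min), then analyzed by flow cytometry. Gated Annexin-only-positive cells were scored as apoptotic.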

HeLa [20] = assay: Cytotoxicity against human HeLa cells after 72 hrs by MTT assay; assay type: functional, cell-based
How it was run: (§2)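 Cells were seeded at 15.0 × 10³/well and grown 72 h to >70% confluency. They were treated with ligand or 0.1% DMSO in 10% FBS for 72 h at 37 °C, 5% CO2, then given fresh DMEM/10% FBS. MTT (5 mg/mL stock) was added for 4 h, formazan dissolved in DMSO, and read at 595 nm. Viability was normalized to untreated cells after DMSO-blank subtraction. Doses were run in triplicate, with at least three independent experiments.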

HeLa [21] = assay: Cytotoxicity against human HeLa cells at 0.5 to 8 uM after 72 hrs by MTT assay; assay type: functional, cell-based; how it was run: as §2
HeLa [22] = assay: Induction of apoptosis in human HeLa cells assessed as nuclear fragmentation at 10 uM after 12 hrs by propidium iodide staining based FACS analysis; assay type: functional, cell-based
[23] = Drug uptake in cytoplasm of HFF cells at 10 uM after 12 hrs by confocal microscopy; assay type: ADME, cell-based; conditions: human
How it was run: (§3)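 Cells were grown on glass coverslips and treated with 10 μM ligand for 12 h. They were washed in DPBS, fixed in 4% paraformaldehyde for 10 min, and permeabilized with 0.1% Triton X-100 for 5 min. Nuclei were counterstained with propidium iodide. Blue ligand fluorescence and nuclear localization were imaged by confocal microscopy.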

HFF [24] = assay: Cytotoxicity against HFF cells at 0.5 to 8 uM after 72 hrs by MTT assay; assay type: cell-based; conditions: human; how it was run: as §2
HEK-293T [25] = assay: Cytotoxicity against transformed HEK293T cells after 72 hrs by MTT assay; assay type: functional, cell-based; conditions: Homo sapiens; how it was run: as §2
[26] = Drug uptake in nucleus of human HeLa cells at 10 uM after 12 hrs by propidium iodide staining; assay type: ADME, cell-based; how it was run: as §3
A549 [27] = assay: Cytotoxicity against human A549 cells at 0.5 to 8 uM after 72 hrs by MTT assay; assay type: functional, cell-based; how it was run: as §2
[28] = Drug uptake in nucleus of human HeLa cells at 10 uM after 12 hrs by confocal microscopy; assay type: ADME, cell-based; how it was run: as §3
HEK-293T [29] = assay: Cytotoxicity against transformed HEK293T cells at 0.5 to 8 uM after 72 hrs by MTT assay; assay type: functional, cell-based; conditions: Homo sapiens; how it was run: as §2
Homo sapiens [30] = organism: Homo sapiens; assay: Stabilization of 32P-ATP labeled human Hum21 [5'-G3(T2AG3)3-3'] G-quadruplex DNA assessed as protection against S1 nuclease-mediated degradation at 2.5 to 5 uM pre-incubated for 4 hrs before S1 nuclease addition by PAGE method
How it was run: (§4)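 5′-32P-labelled Hum21 was mixed with cold DNA and annealed in KCl; lanes were run in 50 mM KCl. G4 DNA was pre-incubated with ligand for 4 h. 2 μM DNA was digested with 20 U S1 nuclease for 2 min, quenched with acetate/CT DNA/EDTA stop buffer, and ethanol precipitated. Products ran on a 15% polyacrylamide urea sequencing gel beside an A+G ladder and were imaged by phosphorimager.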

HFF [31] = assay: Induction of apoptosis in HFF cells assessed as nuclear fragmentation at 10 uM after 12 hrs by propidium iodide staining based FACS analysis; assay type: cell-based; conditions: human
Homo sapiens [32] = organism: Homo sapiens; assay: Induction of formation of human Hum21 [5'-G3(T2AG3)3-3'] G-quadruplex DNA at [compound]/[DNA] ratio of 5 in 10 mM pH 7.4 Tris-Hcl buffer containing 0.1 mM EDTA and […] by CD spectroscopy
How it was run: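 Hum21 was folded in the presence of ligand at the stated [L]:[DNA] ratio in 10 mM Tris-HCl pH 7.4, 0.1 mM EDTA, 0.1 M KCl or NaCl. Annealing was 95 °C for 5 min with slow cooling to 24 °C over 24 h. Topology was read from CD spectra recorded at 20 °C.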

A549 [33] = assay: Cytotoxicity against human A549 cells after 72 hrs by MTT assay; assay type: functional, cell-based; conditions: A549, 72 h; how it was run: as §2
Homo sapiens [34] = organism: Homo sapiens; assay: Stabilization of 32P-ATP labeled human Hum21 [5'-G3(T2AG3)3-3'] G-quadruplex DNA assessed as protection against S1 nuclease-mediated degradation at 2.5 to 7.5 uM pre-incubated for 4 hrs before S1 nuclease addition by PAGE method; how it was run: as §4

Activity (Calf thymus DNA [3])	ΔTm (Homo sapiens [4])	concentration giving total telomerase inhibition [5]	Activity (Homo sapiens [6])	Kd [7]	DC50 [8]	Ratio [10]	Activity (Calf thymus DNA [11])	DC50 [12]	ΔTm (Homo sapiens [13])	DC50 [14]	Kd [15]	Kd [16]	IC50 [17]	Kd [18]	SMILES	Kd (Calf thymus DNA [1])	inhibition (HEK-293T [2])	inhibition (HeLa [9])	Activity (HeLa [19])	IC50 (HeLa [20])	other results
inactive	8 °C	3 µM	Active	0.33 µM	Not Active	650	inactive	Not Active	7 °C	1.01 µM	0.48 µM	0.19 µM	1.6 µM		CN1CCN(CCCCn2c3ccc(-c4nc5cc(N6CCOCC6)ccc5[nH]4)cc3c3cc(-c4nc5cc(N6CCOCC6)ccc5[nH]4)ccc32)CC1	312 µM	Active	Active			
Active	10 °C	3 µM	Active	0.23 µM	Not Active	234	inactive	Not Active	10 °C	1.36 µM	0.38 µM	0.18 µM	1.8 µM	0.15 µM	CN1CCN(CCCCn2c3ccc(-c4nc5cc(-c6nc7cc(N8CCN(C)CC8)ccc7[nH]6)ccc5[nH]4)cc3c3cc(-c4nc5cc(-c6nc7cc(N8CCN(C)CC8)ccc7[nH]6)ccc5[nH]4)ccc32)CC1	89 µM	Active	Active			
inactive	15 °C	1 µM	Active	0.03 µM		500	inactive		19 °C	1.12 µM	0.05 µM	0.08 µM	0.6 µM	0.03 µM	CN1CCN(CCCCn2c3ccc(-c4nc5cc(N6CCN(CCO)CC6)ccc5[nH]4)cc3c3cc(-c4nc5cc(N6CCN(CCO)CC6)ccc5[nH]4)ccc32)CC1	25 µM	Active	Active	55%	8 µM	Activity (HeLa [21]): Active; Activity (HeLa [22]): Active; Drug uptake [23]: Active; Activity (HFF [24]): Non-toxic; IC50 (HEK-293T [25]): 8 µM; DC50 ([8]; read-out: DC50): 7.71 µM; Drug uptake [26]: Active; Activity (A549 [27]): Active; DC50 ([12]; read-out: DC50): > 8 µM; Drug uptake [28]: Active; Activity (HEK-293T [29]): Active; Activity (Homo sapiens [30]): Active; Activity (HFF [31]): Non-toxic; Activity (Homo sapiens [32]): Active; IC50 (A549 [33]): 8 µM
inactive	12 °C	1 µM	Active	0.13 µM	Not Active	576	inactive	Not Active	16 °C	0.61 µM	0.34 µM	0.15 µM	0.9 µM	0.1 µM	CN1CCN(CCCCn2c3ccc(-c4nc5cc(N6CCN(C)CC6)ccc5[nH]4)cc3c3cc(-c4nc5cc(N6CCN(C)CC6)ccc5[nH]4)ccc32)CC1	196 µM	Active	Active	25%	8 µM	Activity (Homo sapiens [34]): Active; Activity (HeLa [21]): Active; Activity (HeLa [22]): Active; Drug uptake [23]: Active; Activity (HFF [24]): Non-toxic; IC50 (HEK-293T [25]): 8 µM; Drug uptake [26]: Active; Activity (A549 [27]): Active; Drug uptake [28]: Active; Activity (HEK-293T [29]): Active; Activity (HFF [31]): Non-toxic; Activity (Homo sapiens [32]): inactive; IC50 (A549 [33]): 8 µM
